Calls of active or inactive are those of the source. The calls are words filed in the database; no cut-off is given here.

Series [1] relates to Primary lung fibroblast. Put plainly: Antifibrotic activity against TGFbeta1-induced fibrosis in human primary lung fibroblasts assessed as decrease in CTGF protein level at 10 to 60 ug/ml measured after 72 hrs by immunoblotting analysis. The conditions noted are these: dose microg/ml 10-60, time 72.0 hrs. The format is functional, tissue-based. The method in brief:
(§1)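 Primary human fibroblasts were exposed for 72 h to vehicle (DMSO), TGFβ1, or TGFβ1 plus compound at the indicated concentrations. Fibrotic factors in cell lysates and conditioned medium were detected by immunoblotting, with GAPDH as internal control.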

In series [2] the test system is Primary lung fibroblast. Put plainly: Antifibrotic activity against TGFbeta1-induced fibrosis in human primary lung fibroblasts assessed as decrease in alpha-SMA protein level at 10 to 60 ug/ml measured after 72 hrs by immunoblotting analysis. The series is classed as functional, tissue-based. The conditions noted are these: dose microg/ml 10-60, time 72.0 hrs. The method in brief:
as §1
On the technique in general: A western blot detects proteins with antibodies after separation by electrophoresis.

Series [3] deals with Primary lung fibroblast. Put plainly: Antifibrotic activity against TGFbeta1-induced fibrosis in human primary lung fibroblasts assessed as decrease in collagen type-1 protein level at 10 to 60 ug/ml measured after 72 hrs by immunoblotting analysis. The conditions noted are these: dose microg/ml 10-60, time 72.0 hrs. The series is classed as functional, tissue-based. The method in brief:
as §1

Series [4] relates to Primary lung fibroblast. The series is described as follows: Antifibrotic activity against TGFbeta1-induced fibrosis in human primary lung fibroblasts assessed as decrease in IGFBP-3 protein level at 10 to 60 ug/ml measured after 72 hrs by immunoblotting analysis. The series is classed as functional, tissue-based. The conditions noted are these: dose microg/ml 10-60, time 72.0 hrs. The method in brief: as §1

Series [5] concerns Primary lung fibroblast. Put plainly: Antifibrotic activity against TGFbeta1-induced fibrosis in human primary lung fibroblasts assessed as decrease in fibronectin protein level at 10 to 60 ug/ml measured after 72 hrs by immunoblotting analysis. The series is classed as functional, tissue-based. The conditions noted are these: dose microg/ml 10-60, time 72.0 hrs. The method in brief:
as §1

For series [6], the system named is Primary lung fibroblast. The series is described as follows: Antifibrotic activity against TGFbeta1-induced fibrosis in human primary lung fibroblasts assessed as decrease in COL1A1 expression level at 91 to 500 ug/ml measured after 48 hrs by qRT-PCR analysis. The conditions noted are these: dose microg/ml 500, time 48.0 hrs, in the assay text read “at 500 ug/ml” for “at 91 to 500 ug/ml”. The series is classed as functional, tissue-based. The method in brief:
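Primary fibroblasts were treated for 48 h with TGFβ1 with or without compound (500 μg/mL). Extracted RNA was used for real-time PCR of COL1A1. N = 4, mean ± SD.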

Series [7] relates to Primary lung fibroblast. Put plainly: Antifibrotic activity against TGFbeta1-induced fibrosis in human primary lung fibroblasts assessed as decrease in IGFBP-3 protein level at 500 ug/ml measured after 72 hrs by immunoblotting analysis. The format is functional, tissue-based. The conditions noted are these: dose 500.0 µg/ml. The method in brief: (§2)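 Primary human fibroblasts received vehicle, 10 ng/mL TGFβ1, 500 μg/mL compound, or TGFβ1 plus compound for 72 h. Vehicles were 4 mM HCl/0.1% BSA for TGFβ1 and 1× PBS for compound. Cell lysates and conditioned medium were immunoblotted with GAPDH as internal control. Densitometry is expressed as mean relative change versus vehicle or internal control ± SDEV, N = 3.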

The subject of series [8] is Primary lung fibroblast. Put plainly: Antifibrotic activity in human primary lung fibroblasts assessed as decrease in fibronectin protein level at 500 ug/ml measured after 72 hrs by immunoblotting analysis. The conditions noted are these: dose 500.0 µg/ml. The series is classed as functional, tissue-based. The method in brief:
as §2

Series [9] concerns Zone of skin. The series is described as follows: Antifibrotic activity against TGFbeta1-induced dermal fibrosis in human skin assessed as reduction in fibronectin expression level stimulated with TGFbeta1 for 24 hrs followed by compound treatment at 500 ug/ml measured after 72 hrs by qRT-PCR analysis. The series is classed as functional, tissue-based. The conditions noted are these: Skin of body, dose 500.0 µg/ml. The method in brief: (§3)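 Human skin in organ culture was treated with vehicle (1× PBS) or 10 ng/mL TGFβ1, then given 500 μg/mL compound 24 h later. CTGF expression in whole skin was read 24 h after compound addition. COL1A1 and FN expression in whole skin were read 72 h after compound addition.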
Background: Real-time PCR tracks product formation cycle by cycle.

Series [10] deals with Primary lung fibroblast. Put plainly: Antifibrotic activity against TGFbeta1-induced fibrosis in human primary lung fibroblasts assessed as decrease in CTGF protein level at 500 ug/ml treated at 30 mins to 6 hrs post TGFbeta1 stimulation by immunoblotting analysis. The format is functional, tissue-based. The conditions noted are these: dose 500.0 µg/ml, time 6.5 hrs. The method in brief:
(§4)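 Therapeutic-timing design in fibroblasts: 500 μg/mL compound was added together with 10 ng/mL TGFβ1 or 30 min to 6 h after TGFβ1. Profibrotic factors were then assessed by immunoblotting.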

Series [11] deals with Mus musculus. Put plainly: Antifibrotic activity against bleomycin-induced C57BL/6J mouse lung fibrosis model assessed as reduction in COL1A2 mRNA level at 2%, po via gavage administered as single dose measured within 5 days by qRT-PCR analysis. The series is classed as functional, organism-based. The conditions noted are these: time day <=5. The method in brief: (§5)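 Mouse groups received PBS, bleomycin, or bleomycin plus 2% compound. Lung histology was assessed 14 days post-treatment. Lung COL1A2 mRNA was measured at 5 days, normalized to GAPDH. Lung hydroxyproline (total collagen) was measured at 14 days. Data are mean ± SD.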

For series [12], the system named is Primary lung fibroblast. The series is described as follows: Antifibrotic activity in human primary lung fibroblasts assessed as decrease in CTGF protein level at 500 ug/ml measured after 72 hrs by immunoblotting analysis. The conditions noted are these: dose 500.0 µg/ml. The format is functional, tissue-based. The method in brief:
as §2

For series [13], the system named is Primary lung fibroblast. Put plainly: Antifibrotic activity in human primary lung fibroblasts assessed as decrease in alpha-SMA protein level at 500 ug/ml measured after 72 hrs by immunoblotting analysis. The format is functional, tissue-based. The conditions noted are these: dose 500.0 µg/ml. The method in brief:
as §2

Series [14] is described as follows: Toxicity in bleomycin-induced C57BL/6J mouse lung fibrosis model assessed as improvement in mouse survival relative to control. The conditions noted are these: in vivo.
Series [15] relates to Primary lung fibroblast. The series is described as follows: Antifibrotic activity against TGFbeta1-induced fibrosis in human primary lung fibroblasts assessed as decrease in IGFBP-3 protein level at 500 ug/ml treated at 30 mins to 6 hrs post TGFbeta1 stimulation by immunoblotting analysis. The series is classed as functional, tissue-based. The conditions noted are these: dose 500.0 µg/ml, time 6.5 hrs. The method in brief:
as §4

The test system of series [16] is Primary lung fibroblast. Put plainly: Antifibrotic activity against TGFbeta1-induced fibrosis in human primary lung fibroblasts assessed as decrease in collagen type-1 protein level at 500 ug/ml measured after 72 hrs by immunoblotting analysis. The series is classed as functional, tissue-based. The conditions noted are these: dose 500.0 µg/ml. The method in brief: as §2

The subject of series [17] is Primary lung fibroblast. The series is described as follows: Antifibrotic activity in against TGFbeta1-induced fibrosis in human primary lung fibroblasts assessed as decrease in collagen type-1 protein level at 500 ug/ml treated at 30 mins to 6 hrs post TGFbeta1 stimulation by immunoblotting analysis. The format is functional, tissue-based. The conditions noted are these: dose 500.0 µg/ml, time 6.5 hrs. The method in brief:
as §4

The subject of series [18] is Primary lung fibroblast. Put plainly: Antifibrotic activity against TGFbeta1-induced fibrosis in human primary lung fibroblasts assessed as decrease in alpha-SMA protein level at 500 ug/ml measured after 72 hrs by immunoblotting analysis. The format is functional, tissue-based. The conditions noted are these: dose 500.0 µg/ml. The method in brief:
as §2

The test system of series [19] is Primary lung fibroblast. The series is described as follows: Antifibrotic activity in human primary lung fibroblasts assessed as decrease in collagen type-1 protein level at 500 ug/ml measured after 72 hrs by immunoblotting analysis. The series is classed as functional, tissue-based. The conditions noted are these: dose 500.0 µg/ml. The method in brief: as §2
The subject of series [20] is Zone of skin. Put plainly: Antifibrotic activity against TGFbeta1-induced dermal fibrosis in human skin assessed as reduction in CTGF expression level stimulated with TGFbeta1 for 24 hrs followed by compound treatment at 500 ug/ml measured after 24 hrs by QRT-PCR analysis. The conditions noted are these: Skin of body, dose 500.0 µg/ml. The format is functional, tissue-based. The method in brief:
as §3

Series [21] concerns Primary lung fibroblast. Put plainly: Antifibrotic activity against TGFbeta1-induced fibrosis in human primary lung fibroblasts assessed as decrease in alpha-SMA protein level at 500 ug/ml treated at 30 mins to 6 hrs post TGFbeta1 stimulation by immunoblotting analysis. The format is functional, tissue-based. The conditions noted are these: dose 500.0 µg/ml, time 6.5 hrs. The method in brief: as §4

Series [22] relates to Mus musculus. The series is described as follows: Antifibrotic activity against bleomycin-induced C57BL/6J mouse lung fibrosis model at 2%, po via gavage administered as single dose measured after 14 days by hematoxylin and eosin staining based microscopic analysis. The series is classed as functional, organism-based. The conditions noted are these: time day 14. The method in brief:
as §5

Series [23] has as its system Primary lung fibroblast. The series is described as follows: Antifibrotic activity against TGFbeta1-induced fibrosis in human primary lung fibroblasts assessed as decrease in fibronectin protein level at 500 ug/ml measured after 72 hrs by immunoblotting analysis. The format is functional, tissue-based. The conditions noted are these: dose 500.0 µg/ml. The method in brief: as §2

Series [24] is described as follows: Solubility of the compound in water. The conditions noted are these: buffer. The format is physicochemical.
The test system of series [25] is Mus musculus. Put plainly: Antifibrotic activity against bleomycin-induced C57BL/6J mouse lung fibrosis model assessed as reduction in hydroxyproline level in lung at 2%, po via gavage administered as single dose measured on 14 days by hydroxyproline assay. The conditions noted are these: time day 14. The series is classed as functional, organism-based. The method in brief:
as §5

Series [26] deals with Primary lung fibroblast. Put plainly: Antifibrotic activity against TGFbeta1-induced fibrosis in human primary lung fibroblasts assessed as decrease in CTGF protein level at 500 ug/ml measured after 72 hrs by immunoblotting analysis. The format is functional, tissue-based. The conditions noted are these: dose 500.0 µg/ml. The method in brief: as §2
The test system of series [27] is Zone of skin. Put plainly: Antifibrotic activity against TGFbeta1-induced dermal fibrosis in human skin assessed as reduction in COL1A1 expression level stimulated with TGFbeta1 for 24 hrs followed by compound treatment at 500 ug/ml measured after 72 hrs by qRT-PCR analysis. The format is functional, tissue-based. The conditions noted are these: Skin of body, dose 500.0 µg/ml. The method in brief:
as §3

Series [28] concerns Primary lung fibroblast. The series is described as follows: Antifibrotic activity against TGFbeta1-induced fibrosis in human primary lung fibroblasts assessed as decrease in TGFbeta1-induced fibronectin protein level at 500 ug/ml treated at 30 mins to 6 hrs post TGFbeta1 stimulation by immunoblotting analysis. The format is functional, tissue-based. The conditions noted are these: dose 500.0 µg/ml, time 6.5 hrs. The method in brief: as §4

The test system of series [29] is Primary lung fibroblast. The series is described as follows: Antifibrotic activity in human primary lung fibroblasts assessed as decrease in IGFBP-3 protein level at 500 ug/ml measured after 72 hrs by immunoblotting analysis. The format is functional, tissue-based. The conditions noted are these: dose 500.0 µg/ml. The method in brief: as §2
Series [30] can be described thus: Lipophilicity, log P of the compound. The series is classed as physicochemical. The conditions noted are these: octanol/water.

Take `CC1(C[S+]([O-])c2ccccc2)COC1` (racemic): the outcome in the series on Primary lung fibroblast [1], with Primary lung fibroblast [2], with Primary lung fibroblast [3], with Primary lung fibroblast [4] and with Primary lung fibroblast [5] was Active.

For `[O-][S+](CC1(F)COC1)c1cccc(F)c1` (racemic), in the series on Primary lung fibroblast [6], the outcome was Active.

For the compound `CC1(C[S+]([O-])CC2(C)COC2)COC1`, the result in the series on Primary lung fibroblast [7], in the series with Primary lung fibroblast [8], in the series with Zone of skin [9], with Primary lung fibroblast [10], with Mus musculus [11] and with Primary lung fibroblast [12] was Active. For the same compound, the result with Primary lung fibroblast [13], in the series with Primary lung fibroblast [15], in the series on Primary lung fibroblast [16], in the series on Primary lung fibroblast [17], in the series with Primary lung fibroblast [18] and in the series with Primary lung fibroblast [19] was Active. Also, the result with Zone of skin [20], with Primary lung fibroblast [21], with Mus musculus [22], with Primary lung fibroblast [23], in the series on Mus musculus [25] and with Primary lung fibroblast [26] was Active. Also, the result in the series with Zone of skin [27], in the series with Primary lung fibroblast [28] and in the series on Primary lung fibroblast [29] was Active. Also, the Activity in [14] came out at 87.5%. In addition, in series [24], the solubility entry is given as “Soluble”. In [30], this compound had a logP of -0.7.

By logP is commonly meant a log measure of how a compound divides between an organic and an aqueous phase. A higher logP goes with a more lipophilic compound.

Values taken from ChEMBL document CHEMBL4725484, “Oxetanyl Sulfoxide MMS-350 Ameliorates Pulmonary Fibrosis In Vitro, In Vivo, and Ex Vivo” (ACS Med Chem Lett, 2020).
